Series [1] concerns the target T1, Amine oxidase [copper-containing] 3 (Rattus norvegicus, UniProt O08590).
T1 sequence (O08590 whole entry): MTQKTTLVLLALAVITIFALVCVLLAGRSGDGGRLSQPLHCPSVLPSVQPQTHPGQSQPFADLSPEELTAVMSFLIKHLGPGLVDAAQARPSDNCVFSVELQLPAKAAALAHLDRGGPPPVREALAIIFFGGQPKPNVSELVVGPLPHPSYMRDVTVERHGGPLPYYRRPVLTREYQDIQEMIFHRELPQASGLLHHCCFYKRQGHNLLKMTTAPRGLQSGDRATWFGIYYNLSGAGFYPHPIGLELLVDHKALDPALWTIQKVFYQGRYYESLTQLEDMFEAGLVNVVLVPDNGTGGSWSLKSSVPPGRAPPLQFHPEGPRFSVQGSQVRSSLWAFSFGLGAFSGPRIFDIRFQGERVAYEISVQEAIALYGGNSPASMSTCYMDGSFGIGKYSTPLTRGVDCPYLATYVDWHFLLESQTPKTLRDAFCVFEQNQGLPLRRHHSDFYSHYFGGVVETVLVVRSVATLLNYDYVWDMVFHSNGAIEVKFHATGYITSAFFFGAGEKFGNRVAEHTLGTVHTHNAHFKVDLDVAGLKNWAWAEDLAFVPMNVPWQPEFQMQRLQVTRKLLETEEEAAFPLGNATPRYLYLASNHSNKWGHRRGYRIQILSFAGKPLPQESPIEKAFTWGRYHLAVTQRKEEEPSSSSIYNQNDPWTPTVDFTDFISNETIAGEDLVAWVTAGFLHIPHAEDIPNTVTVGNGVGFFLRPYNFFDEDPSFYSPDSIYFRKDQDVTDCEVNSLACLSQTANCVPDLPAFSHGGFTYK
Put plainly: Inhibition of rat VAP-1 expressed in CHO cells using 14C-benzylamine as substrate preincubated for 20 mins followed by substrate addition measured after 1 hr by scintillation spectrometric analysis. It counts as cell-based.

The target of series [2] is T2, Amine oxidase [copper-containing] 3 (Homo sapiens, UniProt Q16853).
T2 sequence (Q16853 whole entry): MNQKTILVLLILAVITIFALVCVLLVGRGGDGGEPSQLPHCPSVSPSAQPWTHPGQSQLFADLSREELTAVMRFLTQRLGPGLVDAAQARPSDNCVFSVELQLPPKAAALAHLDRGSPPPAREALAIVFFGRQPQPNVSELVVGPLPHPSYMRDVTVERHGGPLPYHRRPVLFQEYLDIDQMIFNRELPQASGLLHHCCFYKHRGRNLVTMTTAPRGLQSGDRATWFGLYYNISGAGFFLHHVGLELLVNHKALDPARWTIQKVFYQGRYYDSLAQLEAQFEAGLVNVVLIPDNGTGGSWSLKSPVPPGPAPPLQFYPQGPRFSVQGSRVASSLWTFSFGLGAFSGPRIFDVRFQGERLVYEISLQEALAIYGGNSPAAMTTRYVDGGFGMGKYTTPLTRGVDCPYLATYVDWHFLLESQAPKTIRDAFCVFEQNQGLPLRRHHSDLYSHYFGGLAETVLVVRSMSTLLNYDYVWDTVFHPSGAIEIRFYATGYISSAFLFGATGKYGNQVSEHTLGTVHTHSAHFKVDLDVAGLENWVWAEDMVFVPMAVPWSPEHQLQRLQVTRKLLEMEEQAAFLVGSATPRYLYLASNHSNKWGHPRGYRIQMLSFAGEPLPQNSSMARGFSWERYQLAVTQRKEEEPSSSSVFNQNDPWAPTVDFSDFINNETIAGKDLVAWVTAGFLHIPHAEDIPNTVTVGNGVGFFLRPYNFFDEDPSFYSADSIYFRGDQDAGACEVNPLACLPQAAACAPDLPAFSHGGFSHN
The experiment in a line: Inhibition of human VAP-1 expressed in CHO cells using 14C-benzylamine as substrate preincubated for 20 mins followed by substrate addition measured after 1 hr by scintillation spectrometric analysis. It counts as cell-based.

The target in the next series is CYP3A4 (Homo sapiens, UniProt P08684). The experiment in a line: Inhibition of CYP3A4 in human liver microsomes assessed as residual activity at 5 uM using midazolam as substrate after 20 mins by LC-MS/MS analysis. In kind it is ADME. The settings on record: probe midazolam, read-out: Activity. In short, it runs like this: (§1)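 Pooled human liver microsomes (0.1 mg/mL) in 100 mM Na-K phosphate pH 7.4 with 1 mM NADPH. Test compound at 5 μM was co-incubated with a probe cocktail including midazolam (1.5 μM) and S-mephenytoin (30 μM) at 37 °C for 20 min. The reaction was stopped with 80% acetonitrile. 1'-Hydroxymidazolam (CYP3A4) and 4'-hydroxymephenytoin (CYP2C19) were measured by LC-MS/MS. Residual activity = activity with compound / vehicle activity × 100.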
Sequence of CYP3A4 (P08684 whole entry): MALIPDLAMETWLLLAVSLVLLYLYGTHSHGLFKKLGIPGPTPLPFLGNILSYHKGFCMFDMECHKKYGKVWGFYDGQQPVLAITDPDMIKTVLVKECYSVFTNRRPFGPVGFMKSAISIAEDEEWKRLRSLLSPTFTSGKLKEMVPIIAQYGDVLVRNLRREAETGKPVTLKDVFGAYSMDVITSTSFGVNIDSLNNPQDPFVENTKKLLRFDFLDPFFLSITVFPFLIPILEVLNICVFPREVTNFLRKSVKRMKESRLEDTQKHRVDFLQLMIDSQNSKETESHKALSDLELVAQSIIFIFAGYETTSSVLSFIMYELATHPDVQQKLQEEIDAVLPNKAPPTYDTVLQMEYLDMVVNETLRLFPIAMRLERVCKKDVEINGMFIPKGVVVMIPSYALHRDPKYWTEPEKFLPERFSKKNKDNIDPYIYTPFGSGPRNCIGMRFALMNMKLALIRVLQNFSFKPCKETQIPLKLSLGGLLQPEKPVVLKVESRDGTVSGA

Another series addresses CYP2C19 (Homo sapiens, UniProt P33261). The experiment in a line: Inhibition of CYP2C19 in human liver microsomes assessed as residual activity at 5 uM using S-mephenytoin as substrate after 20 mins by LC-MS/MS analysis. It counts as ADME. The settings on record: probe S-mephenytoin, read-out: Activity. In short, it runs like this: as §1
Series [3] in a line: Aqueous solubility of the compound in solution at pH 6.8 in presence of 15 mM sodium taurocholate. It counts as physicochemical. The settings on record: aqueous solution with 15 mM sodium taurocholate.
Series [4] has as its system Rattus norvegicus. The experiment in a line: Inhibition of VAP-1 in Wistar rat plasma at 1 mg/kg, po using 14C-benzylamine as substrate preincubated for 20 mins followed by substrate addition measured after 6 hr by scintillation spectrometric analysis. In kind it is functional. In short, it runs like this: (§2)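 Male Wistar rats (n = 4) dosed orally. Tail-vein blood was taken under ether anaesthesia before dosing and at 1 or 6 h after. Plasma was kept at -80 °C. 100 μL plasma was reacted with 14C-benzylamine at 37 °C for 2 h. Non-specific activity was measured with 1 mmol/L FR299676 and subtracted. 14C-Benzaldehyde was counted by liquid scintillation. Inhibition ratio = fall from the pre-dose activity, in %.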

Series [5] is described as follows: Aqueous solubility of the compound in solution at pH 6.8. It counts as physicochemical.
Series [6] has as its system Rattus norvegicus. Put plainly: Inhibition of VAP-1 in Wistar rat plasma at 1 mg/kg, po using 14C-benzylamine as substrate preincubated for 20 mins followed by substrate addition measured after 1 hr by scintillation spectrometric analysis. It counts as functional. In short, it runs like this:
as §2

A short description of series [7]: Volume of distribution at steady state in Wistar rat at 1 mg/kg, iv by LC-MS/MS analysis. In kind it is ADME, organism-based. The settings on record: in vivo, read-out: Vdss. In short, it runs like this:
(§3)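 Male Wistar rats, fasted about 18 h, dosed at 1 mg/kg iv (solution in 5% DMSO in water) or orally, n = 3. Plasma was deproteinated with acetonitrile and the compound was quantified by LC-MS/MS. Parameters came from non-compartmental analysis.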

Series [8] is described as follows: Oral bioavailability in Wistar rat at 1 mg/kg by LC-MS/MS analysis. It counts as ADME, organism-based. Conditions: in vivo. In short, it runs like this: as §3
Series [9] can be described thus: Plasma concentration in Wistar rat at 1 mg/kg, po after 6 hrs post dose by LC-MS/MS analysis. It counts as ADME, organism-based. In short, it runs like this: as §3
Series [10] can be described thus: Half life in Wistar rat at 1 mg/kg, iv by LC-MS/MS analysis. The settings on record: in vivo. It counts as ADME, organism-based. In short, it runs like this:
as §3

Series [11] in a line: Plasma concentration in Wistar rat at 1 mg/kg, po after 1 hr post dose by LC-MS/MS analysis. In kind it is ADME, organism-based. Put shortly:
as §3

The nature of series [12]: Cmax in Wistar rat at 1 mg/kg, po by LC-MS/MS analysis. More on the design: dose 1 mg/kg, route oral. It counts as ADME, organism-based. The settings on record: in vivo. In short, it runs like this: as §3
Series [13] is described as follows: AUC (0 to 24 hrs) in Wistar rat at 1 mg/kg, iv by LC-MS/MS analysis. It counts as ADME, organism-based. Also on record: dose 1 mg/kg, time < 24 hr, route intravenous. The settings on record: in vivo. Put shortly: as §3
Series [14] can be described thus: Total clearance in Wistar rat at 1 mg/kg, iv by LC-MS/MS analysis. It counts as ADME, organism-based. Conditions: in vivo. In short, it runs like this:
as §3

For series [15], the system named is Rattus norvegicus. Put plainly: In vivo inhibition of VAP-1 in STZ-induced diabetic Sprague-Dawley rat assessed as reduction in proteinuria progression at 0.3 to 1 mg/kg, po for 4 weeks measured after 24 hrs by Bradford colorimetric assay. It counts as functional, organism-based. In short, it runs like this: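 Male SD rats (6 weeks old) given STZ 65 mg/kg ip in citrate-buffered saline pH 4.5; sham rats got buffer. Groups were set by plasma glucose and body weight at day 3. Dosing was oral in 0.5% MC, 5 mL/kg, once daily for 4 weeks. 24-h metabolic-cage urine was collected in week 4 and protein measured by Bradford assay; excretion = concentration × urine volume. Mean ± SEM; Dunnett's test against STZ control.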

Series [16] concerns Rattus norvegicus. Put plainly: Inhibition of VAP-1 in Wistar rat plasma at 0.3 mg/kg, po using 14C-benzylamine as substrate preincubated for 20 mins followed by substrate addition measured after 6 hr by scintillation spectrometric analysis. In kind it is functional. Put shortly: as §2
The nature of series [17]: Half life in Wistar rat at 1 mg/kg, po by LC-MS/MS analysis. The settings on record: in vivo. It counts as ADME, organism-based. Put shortly: as §3
Series [18] has as its system Rattus norvegicus. Put plainly: Inhibition of VAP-1 in Wistar rat plasma at 0.3 mg/kg, po using 14C-benzylamine as substrate preincubated for 20 mins followed by substrate addition measured after 1 hr by scintillation spectrometric analysis. It counts as functional. In short, it runs like this:
as §2

Series [19] deals with Rattus norvegicus. The experiment in a line: In vivo inhibition of VAP-1 in STZ-induced diabetic Sprague-Dawley rat plasma at 0.3 to 1 mg/kg, po for 4 weeks measured after 24 hrs after final dose using 14C-benzylamine as substrate by scintillation spectrometric analysis. In kind it is functional, organism-based. In short, it runs like this:
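STZ-diabetic SD rats (65 mg/kg ip) dosed orally once daily for 4 weeks in 0.5% MC. Suborbital blood was taken under ether 24 h after the last dose. 50 μL plasma was reacted with 14C-benzylamine at 37 °C for 1 h, minus non-specific activity measured with 1 mmol/L FR299676. Liquid scintillation counting; mean ± SEM, Dunnett's test against STZ control.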

Series [20] in a line: AUC (0 to 24 hrs) in Wistar rat at 1 mg/kg, po by LC-MS/MS analysis. More on the design: dose 1 mg/kg, time < 24 hr, route oral. Conditions: in vivo. It counts as ADME, organism-based. Put shortly:
as §3

The structures appear in SMILES notation. Active and inactive are the calls of the source. No cut-off for these calls is given here. Bounds are passed on as bounds.

Sequence of CYP2C19 (P33261 whole entry): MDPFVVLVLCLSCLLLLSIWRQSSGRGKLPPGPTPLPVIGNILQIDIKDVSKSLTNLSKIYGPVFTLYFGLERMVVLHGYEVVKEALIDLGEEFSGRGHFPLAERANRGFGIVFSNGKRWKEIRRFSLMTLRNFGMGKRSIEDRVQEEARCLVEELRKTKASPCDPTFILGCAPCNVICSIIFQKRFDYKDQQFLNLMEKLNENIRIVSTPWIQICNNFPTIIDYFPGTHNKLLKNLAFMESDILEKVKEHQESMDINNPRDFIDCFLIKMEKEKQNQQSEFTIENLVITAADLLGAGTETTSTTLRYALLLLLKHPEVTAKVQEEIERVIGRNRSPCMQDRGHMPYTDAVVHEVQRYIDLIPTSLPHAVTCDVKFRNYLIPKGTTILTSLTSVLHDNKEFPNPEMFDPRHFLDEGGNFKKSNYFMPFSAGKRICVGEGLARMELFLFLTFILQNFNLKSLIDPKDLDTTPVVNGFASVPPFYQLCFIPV

On to `CN(Cc1cccc(-c2ccc(N3CCOCC3)cc2)n1)C(=O)CN`, for which the 50% inhibitory concentration (IC50) in [1] came to 160 nM; in series [2], 2000 nM.

For the compound `CN(Cc1cccc(-c2cnc(N3CCC(CCC(=O)O)CC3)nc2)c1)C(=O)CN`, half-maximal inhibition in series [2] (IC50) required 140 nM. Besides, the activity at 20 min, 5 µM on CYP3A4 stood at 108%; on CYP2C19, 119%.

Regarding `CN(Cc1cccc(-c2cnc(N3CCN(c4ccc(C(=O)O)cc4)CC3)nc2)c1)C(=O)CN.Cl.Cl`, the half-maximal inhibitory concentration (IC50) was found to be 10 nM in series [1] and 24 nM in [2]. Moreover, the solubility in series [3] and in series [5] was less than 1 µM each time. Further, the values for the activity at 20 min, 5 µM on CYP3A4 and at CYP2C19 were 100% and 106%, respectively. Further, the values for the inhibition in vivo at 1 mg/kg with Rattus norvegicus [4] and in the series on Rattus norvegicus [6] were 60% and 68%, respectively.

The compound `CN(Cc1cccc(-c2cnc(N3CCC[C@@H]3CO)nc2)c1)C(=O)CN` gave a 50% inhibitory concentration (IC50) in [2] of 300 nM.

As for `CN(Cc1cccc(-c2cnc(N3CCN(c4ccc(C(=O)O)cc4Cl)CC3)nc2)c1)C(=O)CN.Cl.Cl`, the solubility in series [3] amounted to 89.6 µM; in series [5], 2.3 µM. In addition, the Vd in [7] was determined as 0.386 L/kg. The bioavailability in series [8] was 17.4%. Further, the activity at 20 min, 5 µM is 98% at CYP3A4 and 109% on CYP2C19. For the same compound, the inhibition in vivo at 1 mg/kg in the series on Rattus norvegicus [4] worked out at 93%; in the series on Rattus norvegicus [6], 96%. In addition, the concentration at 6 h in series [9] is 7.1 ng/mL. The figures for the half-life in series [10] and in series [17] were 1.39 h and 1.29 h, respectively. The concentration at 1 h in [11] came out at 111 ng/mL. Moreover, the peak concentration (Cmax) in [12] worked out at 113 ng/mL. For the same compound, the AUC(0-t) at 24 h in series [13] was determined as 1920 ng·h/mL; in series [20] it was 334 ng·h/mL. Further, the clearance in [14] was found to be 8.69 mL/min/kg. For the same compound, the inhibition result in the series on Rattus norvegicus [15] and in the series on Rattus norvegicus [19] was “Active” each time. Besides, the inhibition in vivo at 0.3 mg/kg in the series with Rattus norvegicus [16] was found to be 62%; in the series on Rattus norvegicus [18], 64%.

`CN(Cc1cccc(-c2cnc(N3CCCCC3)nc2)c1)C(=O)CN` displayed an IC50 in series [2] of 250 nM.

Compound `CN(Cc1cccc(-c2cnc(N3CCC[C@H]3CO)nc2)c1)C(=O)CN` displayed an IC50 in series [2] of 240 nM.

For `CN(Cc1cccc(-c2cnc(N3CCC(C(=O)O)CC3)nc2)c1)C(=O)CN`, the IC50 in series [2] is 1700 nM. In addition, the activity at 20 min, 5 µM amounted to 112% at CYP3A4 and 104% on CYP2C19.

In the case of `CN(Cc1cccc(-c2ccc(N3CCOCC3)cc2)c1)C(=O)CN`, the activity at 20 min, 5 µM turned out to be 57% at CYP3A4 and 63% on CYP2C19.

Values taken from ChEMBL document CHEMBL4052665, “Synthesis and pharmacological evaluation of glycine amide derivatives as novel vascular adhesion protein-1 inhibitors without CYP3A4 and CYP2C19 inhibition” (Bioorg Med Chem, 2017).
